One assay has as its system PC-3. Briefly: Antiproliferative activity against human PC3 cells assessed as inhibition of cell growth incubated for 96 hrs by MTT assay. Format: functional. To be noted: PC-3, 96 h. The gist of the method:
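PC-3 cells grown in RPMI1640 with 10% heat-inactivated FBS, seeded at 2×10^4 cells/well and kept 24 h at 37 °C in 5% CO2. Compounds were then added at various concentrations for 96 h. MTT (2 mg/mL) was added for a further 4 h, cells dissolved in DMSO, and A570 read. Growth was treated/untreated cell number, with GI50 calculated from inhibition ratios. Mean of three independent runs.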
(Tetrazolium assays rely on reduction of a dye to a coloured formazan, in cell work by metabolically active cells.)

The test system of the next assay is LNCaP. Briefly: Antiproliferative activity against human LNCAP cells assessed as inhibition of cell growth incubated for 96 hrs by MTT assay. The class given is functional. The gist of the method: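 MTT growth assay. Cells seeded at 2×10^4 per well and held 24 h at 37 °C under 5% CO2 before compound was added at a range of concentrations. Exposure lasted 96 h, then 2 mg/mL MTT was added for 4 h. Cells were dissolved in DMSO and absorbance read at 570 nm. Growth was taken as treated/untreated cell number. GI50 was derived from the inhibition ratios. Three independent experiments, mean reported.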

The target of assay [1] is T1, Peptidyl-prolyl cis-trans isomerase NIMA-interacting 1 (Homo sapiens, UniProt Q13526). Briefly: Inhibition of Pin1 (unknown origin) assessed as reduction in peptidyl-prolyl isomerase activity at 10 uM incubated for 30 mins using Suc-Ala-Glu-cis-Pro-Phe-4-nitroanilide substrate by protease coupled assay. The gist of the method: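 Commercial Pin1 in 35 mM HEPES pH 7.8 was pre-equilibrated with compound (DMSO solutions) for 30 min at 10 °C. Ice-cold chymotrypsin (stock 60 mg/mL in 0.001 M HCl) was added, then Suc-Ala-Glu-cis-Pro-Phe-4-nitroanilide in 0.47 mol/L LiCl/trifluoroethanol was added to start the reaction. Absorbance at 390 nm was monitored for 90 s at 10 °C.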

The target in assay [2] is T1, Peptidyl-prolyl cis-trans isomerase NIMA-interacting 1. Briefly: Inhibition of Pin1 (unknown origin) assessed as reduction in peptidyl-prolyl isomerase activity incubated for 30 mins using Suc-Ala-Glu-cis-Pro-Phe-4-nitroanilide substrate by protease coupled assay.
For assay [3] the target is unchanged. Briefly: Inhibition of Pin1 in human PC3 cells assessed as reduction in Cyclin D1 protein level at 10 to 30 uM incubated for 24 hrs by Western blot method. Format: cell-based. The gist of the method: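 PC-3 cells were treated 24 h with compound at 10, 20 or 30 μM, with DMSO as control. Cells were lysed in RIPA buffer with protease inhibitors, and 40 μg protein was run on 10% SDS-PAGE and blotted to nitrocellulose. Ponceau S was used as a loading check. Membranes were blocked in 5% milk and probed overnight at 4 °C with anti-cyclin D1 and β-actin, with secondary antibody 1 h at 37 °C. ECL detection.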

In ChEMBL document CHEMBL4043201, “Conjugates of 18β-glycyrrhetinic acid derivatives with 3-(1H-benzo[d]imidazol-2-yl)propanoic acid as Pin1 inhibitors displaying anti-prostate cancer ability” (Bioorg Med Chem, 2017) one finds GI50, inhibition and IC50 data, which are given here for 20 compounds.

T1 sequence (Q13526 whole entry): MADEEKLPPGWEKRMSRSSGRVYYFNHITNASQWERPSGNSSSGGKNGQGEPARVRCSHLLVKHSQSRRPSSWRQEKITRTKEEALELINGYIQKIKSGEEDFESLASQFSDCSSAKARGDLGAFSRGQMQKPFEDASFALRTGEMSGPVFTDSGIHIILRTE

One may read the GI50 as the concentration at which growth is held to half of that of the control. The term inhibition denotes the percentage by which the read-out fell short of the control. In the case of `COC(=O)[C@@]1(C)CC[C@]2(C)CC[C@]3(C)C(=CC(=O)[C@@H]4[C@@]5(C)CC[C@H](OC(=O)CCn6c(CCC(=O)O)nc7ccccc76)C(C)(C)[C@@H]5CC[C@]43C)[C@@H]2C1`, the GI50 in the assay on PC-3 is 16.1 µM; in the assay on LNCaP, 26.6 µM. The inhibition in assay [1] stood at 88%.
Broadly, the IC50 is the point on the concentration scale where inhibition reaches its midpoint. With `CC(=O)O[C@H]1CC[C@]2(C)[C@H]3C(=O)C=C4[C@@H]5C[C@@](C)(C(=O)NCCn6c(CCC(=O)O)nc7ccccc76)CC[C@]5(C)CC[C@@]4(C)[C@]3(C)CC[C@H]2C1(C)C`, the concentration for 50% growth inhibition (GI50) in the assay with PC-3 and with LNCaP was over 50 µM throughout. In addition, the 50% inhibitory concentration (IC50) in assay [2] was over 10 µM. For the same compound, in assay [1], the inhibition is 27%.
As to `CC1(C)[C@@H](O)CC[C@]2(C)[C@H]3C(=O)C=C4[C@@H]5C[C@@](C)(C(=O)O)CC[C@]5(C)CC[C@@]4(C)[C@]3(C)CC[C@@H]12` [ENOXOLONE], the GI50 in the assay on PC-3 was 95.7 µM. Besides, in assay [2], the half-inhibitory concentration (IC50) is over 10 µM. Further, in assay [1], the inhibition is 34%.
For the compound `CC1(C)C(=O)CC[C@]2(C)[C@H]3C(=O)C=C4[C@@H]5C[C@@](C)(C(=O)OCCn6c(CCC(=O)O)nc7ccccc76)CC[C@]5(C)CC[C@@]4(C)[C@]3(C)CC[C@@H]12`, the concentration for 50% growth inhibition (GI50) in the assay with PC-3 came out at 39.9 µM; with LNCaP it was 48.9 µM. Besides, the inhibition in assay [1] was 63%.
Take `CC1(C)[C@@H](O)CC[C@]2(C)[C@H]3CC=C4[C@@H]5C[C@@](C)(C(=O)OCCCn6c(CCC(=O)O)nc7ccccc76)CC[C@]5(C)CC[C@@]4(C)[C@]3(C)CC[C@@H]12`: the 50% growth inhibitory concentration (GI50) in the assay on PC-3 was found to be 25.6 µM; with LNCaP, 42.7 µM. Further, the IC50 in assay [2] is 2.82 µM. Further, the inhibition in assay [1] turned out to be 100%.
For the compound `CC1(C)[C@@H](O)CC[C@]2(C)[C@H]3CC=C4[C@@H]5C[C@@](C)(C(=O)OCCn6c(CCC(=O)O)nc7ccccc76)CC[C@]5(C)CC[C@@]4(C)[C@]3(C)CC[C@@H]12`, the GI50 with PC-3 and in the assay with LNCaP was over 50 µM throughout. For the same compound, the inhibition in assay [1] turned out to be 54%.
In the case of `CC(=O)O[C@H]1CC[C@]2(C)[C@H]3C(=O)C=C4[C@@H]5C[C@@](C)(C(=O)OCCn6c(CCC(=O)O)nc7ccccc76)CC[C@]5(C)CC[C@@]4(C)[C@]3(C)CC[C@H]2C1(C)C`, the results for the concentration for 50% growth inhibition (GI50) in the assay with PC-3 and in the assay on LNCaP were 27.4 µM and 24.4 µM, respectively. Besides, the 50% inhibitory concentration (IC50) in assay [2] came out at 1.06 µM. In assay [1], the inhibition was determined as 100%.
Turning to `CC1(C)C(=O)CC[C@]2(C)[C@H]3CC=C4[C@@H]5C[C@@](C)(C(=O)OCCCn6c(CCC(=O)O)nc7ccccc76)CC[C@]5(C)CC[C@@]4(C)[C@]3(C)CC[C@@H]12`, the concentration for 50% growth inhibition (GI50) in the assay on PC-3 was determined as 13 µM; in the assay on LNCaP, 19.7 µM. Also, the IC50 in assay [2] was 3.8 µM. For the same compound, the inhibition in assay [1] is 98%.
Turning to `CC1(C)C(=O)CC[C@]2(C)[C@H]3C(=O)C=C4[C@@H]5C[C@@](C)(C(=O)OCCCn6c(CCC(=O)O)nc7ccccc76)CC[C@]5(C)CC[C@@]4(C)[C@]3(C)CC[C@@H]12`, the 50% growth inhibitory concentration (GI50) with PC-3 was 35.6 µM; with LNCaP, 29.3 µM. Besides, the inhibition in assay [1] came out at 77%.
On to `CC1(C)[C@@H](O)CC[C@]2(C)[C@H]3C(=O)C=C4[C@@H]5C[C@@](C)(C(=O)OCCCn6c(CCC(=O)O)nc7ccccc76)CC[C@]5(C)CC[C@@]4(C)[C@]3(C)CC[C@@H]12`, for which the GI50 in the assay with PC-3 and in the assay on LNCaP was over 50 µM each time. Moreover, the IC50 in assay [2] is over 10 µM. The inhibition in assay [1] came out at 40%.
On to `CC1(C)C(=O)CC[C@]2(C)[C@H]3C(=O)C=C4[C@@H]5C[C@@](C)(C(=O)NCCn6c(CCC(=O)O)nc7ccccc76)CC[C@]5(C)CC[C@@]4(C)[C@]3(C)CC[C@@H]12`, for which the GI50 with PC-3 and with LNCaP was over 50 µM throughout. In addition, the concentration for half-maximal inhibition (IC50) in assay [2] is over 10 µM. For the same compound, the inhibition in assay [1] was 38%.
For the compound `O=C(O)CCc1nc2ccccc2[nH]1` [PROCODAZOLE], the concentration for 50% growth inhibition (GI50) in the assay with PC-3 and in the assay with LNCaP was over 50 µM each time. Also, the inhibition in assay [1] stood at 23%.
As to `CC1(C)[C@@H](O)CC[C@]2(C)[C@H]3C(=O)C=C4[C@@H]5C[C@@](C)(C(=O)OCCn6c(CCC(=O)O)nc7ccccc76)CC[C@]5(C)CC[C@@]4(C)[C@]3(C)CC[C@@H]12`, the GI50 in the assay on PC-3 and with LNCaP was over 50 µM each time. The inhibition in assay [1] was found to be 60%.
For the compound `CC1(C)C(=O)CC[C@]2(C)[C@H]3C(=O)C=C4[C@@H]5C[C@@](C)(C(=O)NCCCn6c(CCC(=O)O)nc7ccccc76)CC[C@]5(C)CC[C@@]4(C)[C@]3(C)CC[C@@H]12`, the GI50 in the assay on PC-3 and in the assay on LNCaP was over 50 µM each time. Also, the concentration for half-maximal inhibition (IC50) in assay [2] was over 10 µM. Also, the inhibition in assay [1] was 28%.
With `CC(=O)O[C@H]1CC[C@]2(C)[C@H]3C(=O)C=C4[C@@H]5C[C@@](C)(C(=O)OCCCn6c(CCC(=O)O)nc7ccccc76)CC[C@]5(C)CC[C@@]4(C)[C@]3(C)CC[C@H]2C1(C)C`, the concentration for 50% growth inhibition (GI50) was determined as 11.8 µM in the assay with PC-3 and 15.5 µM in the assay with LNCaP. The half-inhibitory concentration (IC50) in assay [2] stood at 1.33 µM. Further, the inhibition in assay [1] was found to be 100%.
In the case of `CC(=O)O[C@H]1CC[C@]2(C)[C@H]3CC=C4[C@@H]5C[C@@](C)(C(=O)OCCn6c(CCC(=O)O)nc7ccccc76)CC[C@]5(C)CC[C@@]4(C)[C@]3(C)CC[C@H]2C1(C)C`, the figures for the GI50 in the assay with PC-3 and in the assay with LNCaP were 10.9 µM and 13.3 µM, respectively. In assay [2], the IC50 amounted to 4.79 µM. Further, in assay [1], the inhibition turned out to be 94%.
On to `COC(=O)[C@@]1(C)CC[C@]2(C)CC[C@]3(C)C(=CC(=O)[C@@H]4[C@@]5(C)CC[C@H](OC(=O)Cn6c(CCC(=O)O)nc7ccccc76)C(C)(C)[C@@H]5CC[C@]43C)[C@@H]2C1`, for which the GI50 was determined as 7.8 µM with PC-3 and 13.2 µM in the assay on LNCaP. Also, in assay [2], the IC50 amounted to 1.07 µM. Further, the inhibition result in assay [3] was “Dose-dependent effect”; in assay [1], 100%.
Regarding `CC1(C)C(=O)CC[C@]2(C)[C@H]3CC=C4[C@@H]5C[C@@](C)(C(=O)OCCn6c(CCC(=O)O)nc7ccccc76)CC[C@]5(C)CC[C@@]4(C)[C@]3(C)CC[C@@H]12`, the GI50 in the assay with PC-3 was 18.4 µM; in the assay with LNCaP, 25.8 µM. Also, the inhibition in assay [1] was 69%.
As for `CC(=O)O[C@H]1CC[C@]2(C)[C@H]3C(=O)C=C4[C@@H]5C[C@@](C)(C(=O)NCCCn6c(CCC(=O)O)nc7ccccc76)CC[C@]5(C)CC[C@@]4(C)[C@]3(C)CC[C@H]2C1(C)C`, the GI50 in the assay with PC-3 and in the assay with LNCaP was over 50 µM throughout. Moreover, the inhibition in assay [1] worked out at 50%.
As for `O=C1C=CC(=O)c2c(O)cccc21` [JUGLONE], the 50% growth inhibitory concentration (GI50) with PC-3 turned out to be 4.77 µM. For the same compound, in assay [2], the IC50 was determined as 10.8 µM. Also, the inhibition in assay [1] worked out at 44%.
